Active and inactive are the calls of the source. No cut-off for these calls is given here.
Tests used:
[1] = tested on: Aeromonas hydrophila; test: Antibacterial activity against Aeromonas hydrophila at 0.125% (w/v) concentration after 24 hrs by disc diffusion method; assay type: functional
Procedure, shortened: (§1)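 Disc diffusion on nutrient agar (pH 7.5 ± 0.2) swabbed with bacterial culture; compounds dissolved in chloroform at 0.125%, 0.25% or 0.5% w/v, soaked onto 5 mm filter paper discs placed on seeded plates. Incubated 35 ± 2 °C, 24 h; inhibition zone diameter (mm) measured, minus zone from solvent-only plate.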

[2] = tested on: Aeromonas hydrophila; test: Antibacterial activity against Aeromonas hydrophila at 0.25% (w/v) concentration after 24 hrs by disc diffusion method; assay type: functional; procedure, shortened: as §1
[3] = tested on: Aeromonas hydrophila; test: Antibacterial activity against Aeromonas hydrophila at 0.5% (w/v) concentration after 24 hrs by disc diffusion method; assay type: functional; procedure, shortened: as §1
[4] = tested on: Escherichia coli; test: Antibacterial activity against Escherichia coli at 0.125% (w/v) concentration after 24 hrs by disc diffusion method; assay type: functional; procedure, shortened: as §1
[5] = tested on: Escherichia coli; test: Antibacterial activity against Escherichia coli at 0.25% (w/v) concentration after 24 hrs by disc diffusion method; assay type: functional; procedure, shortened: as §1
[6] = tested on: Escherichia coli; test: Antibacterial activity against Escherichia coli at 0.5% (w/v) concentration by after 24 hrs by disc diffusion method; assay type: functional; procedure, shortened: as §1
[7] = tested on: Salmonella typhi; test: Antibacterial activity against Salmonella typhi at 0.125% (w/v) concentration after 24 hrs by disc diffusion method; assay type: functional, Salmonella enterica subsp. enterica serovar Typhi
Procedure, shortened: (§2)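 Disc diffusion on nutrient agar (pH 7.5 ± 0.2) swabbed with bacteria. Compounds were dissolved in chloroform at a final 0.125%, 0.25% or 0.5% w/v and loaded onto 5 mm filter-paper discs. Plates were incubated at 35 ± 2 °C for 24 h. The inhibition-zone diameter (mm) was reported after subtracting the zone of the solvent-only plate.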

[8] = tested on: Salmonella typhi; test: Antibacterial activity against Salmonella typhi at 0.25% (w/v) concentration after 24 hrs by disc diffusion method; assay type: functional, Salmonella enterica subsp. enterica serovar Typhi; procedure, shortened: as §2
[9] = tested on: Salmonella typhi; test: Antibacterial activity against Salmonella typhi at 0.5% (w/v) concentration after 24 hrs by disc diffusion method; assay type: functional, Salmonella enterica subsp. enterica serovar Typhi; procedure, shortened: as §2
[10] = tested on: Aspergillus flavus; test: Antifungal activity against Aspergillus flavus at 0.5% (w/v) concentration by disc diffusion method; assay type: functional
Procedure, shortened: (§3)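 Potato dextrose agar plates were seeded with a spore suspension (10⁶ spores/mL). Compounds in acetone at a final 0.5%, 1% or 2% w/v were loaded onto 5 mm filter-paper discs. Plates were incubated at 28 ± 2 °C for four days. Zone diameter was measured after subtracting the acetone-only plate zone, with carbendazim as standard.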

[11] = tested on: Aspergillus flavus; test: Antifungal activity against Aspergillus flavus at 1% (w/v) concentration by disc diffusion method; assay type: functional; procedure, shortened: as §3
[12] = tested on: Aspergillus flavus; test: Antifungal activity against Aspergillus flavus at 2% (w/v) concentration by disc diffusion method; assay type: functional; procedure, shortened: as §3
[13] = tested on: Talaromyces funiculosus; test: Antifungal activity against Penicillium funiculosum at 0.5% (w/v) concentration by disc diffusion method; assay type: functional; procedure, shortened: as §3
[14] = tested on: Talaromyces funiculosus; test: Antifungal activity against Penicillium funiculosum at 1% (w/v) concentration by disc diffusion method; assay type: functional; procedure, shortened: as §3
[15] = tested on: Talaromyces funiculosus; test: Antifungal activity against Penicillium funiculosum at 2% (w/v) concentration by disc diffusion method; assay type: functional; procedure, shortened: as §3
[16] = tested on: Alternaria macrospora; test: Antifungal activity against Alternaria macrospora at 0.5% (w/v) concentration by disc diffusion method; assay type: functional; procedure, shortened: as §3
[17] = tested on: Alternaria macrospora; test: Antifungal activity against Alternaria macrospora at 1% (w/v) concentration by disc diffusion method; assay type: functional; procedure, shortened: as §3
[18] = tested on: Alternaria macrospora; test: Antifungal activity against Alternaria macrospora at 2% (w/v) concentration by disc diffusion method; assay type: functional; procedure, shortened: as §3
[19] = tested on: Fusarium oxysporum; test: Antifungal activity against Fusarium oxysporum at 0.5% (w/v) concentration by disc diffusion method; assay type: functional; procedure, shortened: as §3
[20] = tested on: Fusarium oxysporum; test: Antifungal activity against Fusarium oxysporum at 1% (w/v) concentration by disc diffusion method; assay type: functional; procedure, shortened: as §3
[21] = tested on: Fusarium oxysporum; test: Antifungal activity against Fusarium oxysporum at 2% (w/v) concentration by disc diffusion method; assay type: functional; procedure, shortened: as §3
[22] = Induction of chromosomal aberration in human peripheral blood leukocytes assessed as number of chromatid gaps at 20 ug/mL after 24 hrs; assay type: functional, Leukocyte
Procedure, shortened: (§4)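 Leukocytes from venous blood of three healthy non-smoking male donors, cultured at 37 °C for 72 h in McCoy's 5a with AB serum and PHA. Compound in 1% acetone was added at 0, 24 or 48 h after culture initiation (72, 48 or 24 h exposure), with water and acetone controls and triplicate cultures. Colchicine was added before harvest, then KCl hypotonic, fixation and Giemsa staining. Gaps and breaks were counted in 350 metaphases per treatment.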

[23] = Induction of chromosomal aberration in human peripheral blood leukocytes assessed as number of chromatid breaks at 20 ug/mL after 24 hrs; assay type: functional, Leukocyte; procedure, shortened: as §4

Row | Structure (SMILES) | inhibition zone (IZ) [1] [mm] | inhibition zone (IZ) [2] [mm] | inhibition zone (IZ) [3] [mm] | inhibition zone (IZ) [5] [mm] | inhibition zone (IZ) [6] [mm] | inhibition zone (IZ) [7] [mm] | inhibition zone (IZ) [8] [mm] | inhibition zone (IZ) [9] [mm] | inhibition zone (IZ) [10] [mm] | inhibition zone (IZ) [11] [mm] | inhibition zone (IZ) [12] [mm] | inhibition zone (IZ) [13] [mm] | inhibition zone (IZ) [14] [mm] | inhibition zone (IZ) [15] [mm] | inhibition zone (IZ) [16] [mm] | inhibition zone (IZ) [17] [mm] | inhibition zone (IZ) [18] [mm] | inhibition zone (IZ) [19] [mm] | inhibition zone (IZ) [20] [mm] | inhibition zone (IZ) [21] [mm] | further results
1 | Cc1ccc2c(Cl)c3c(nc2c1)C=CNN=C3 | 5 | 9 | 12 | 1 | 5 | 4 | 9 | 13 | 4 | 7 | 11 | 3 | 6 | 11 | 4 | 10 | 12 | 3 | 7 | 11 | Activity [4]: inactive; Activity [22]: 1.1%; Activity [23]: 0.6%
2 | Clc1ccc2nc3c(c(Cl)c2c1)C=NNC=C3 | 6 | 11 | 16 | 7 | 11 | 6 | 12 | 19 | 5 | 8 | 13 | 6 | 9 | 14 | 5 | 9 | 15 | 4 | 8 | 13 | inhibition zone (IZ) [4]: 3 mm
3 | Clc1c2c(nc3ccccc13)C=CNN=C2 | 5 | 8 | 12 | 2 | 4 | 4 | 6 | 10 | 3 | 5 | 9 | 1 | 4 | 9 | 1 | 3 | 7 |  | 3 | 7 | Activity [4]: inactive; Activity [19]: inactive
4 | COC(=O)Nc1nc2ccccc2[nH]1 [CARBENDAZIM] |  |  |  |  |  |  |  |  | 6 | 14 | 21 | 9 | 16 | 21 | 7 | 13 | 18 | 6 | 11 | 18 | 
5 | Cc1ccc2c(Cl)c(C=O)c(/C=C/O)nc2c1 | 3 | 7 | 10 |  | 2 | 4 | 8 | 13 | 3 | 5 | 9 | 1 | 3 | 8 | 2 | 4 | 7 | 1 | 4 | 9 | Activity [4]: inactive; Activity [5]: inactive
6 | O=Cc1c(/C=C/O)nc2ccccc2c1Cl | 4 | 6 | 9 |  |  | 3 | 5 | 9 | 2 | 3 | 8 |  | 1 | 5 |  | 1 | 4 |  |  | 4 | Activity [4]: inactive; Activity [5]: inactive; Activity [6]: inactive; Activity [13]: inactive; Activity [16]: inactive; Activity [19]: inactive; Activity [20]: inactive
7 | Cc1cccc2c(Cl)c(C=O)c(/C=C/O)nc12 | 4 | 8 | 11 |  |  | 4 | 7 | 11 | 1 | 2 | 5 |  | 2 | 6 | 2 | 5 | 9 |  | 3 | 7 | Activity [4]: inactive; Activity [5]: inactive; Activity [6]: inactive; Activity [13]: inactive; Activity [19]: inactive
8 | O=Cc1c(/C=C/O)nc2ccc(Cl)cc2c1Cl | 5 | 9 | 14 | 5 | 8 | 6 | 11 | 17 | 3 | 6 | 10 | 2 | 5 | 10 | 3 | 7 | 11 | 2 | 5 | 11 | inhibition zone (IZ) [4]: 1 mm
9 | Cc1ccc(C)c2c(Cl)c(C=O)c(/C=C/O)nc12 | 4 | 6 | 10 | 5 | 9 | 5 | 8 | 13 | 4 | 7 | 12 | 3 | 7 | 11 | 3 | 8 | 13 | 3 | 7 | 12 | inhibition zone (IZ) [4]: 3 mm
10 | CN[C@@H]1[C@H](O[C@H]2[C@H](O[C@H]3[C@H](O)[C@@H](O)[C@H](N=C(N)N)[C@@H](O)[C@@H]3N=C(N)N)O[C@@H](C)[C@]2(O)C=O)O[C@@H](CO)[C@H](O)[C@H]1O (stereo in doubt) [STREPTOMYCIN] | 8 | 12 | 19 | 9 | 15 | 8 | 10 | 18 |  |  |  |  |  |  |  |  |  |  |  |  | inhibition zone (IZ) [4]: 6 mm

Source: ChEMBL document CHEMBL1147863, “Synthesis, antimicrobial activities and cytogenetic studies of newer diazepino quinoline derivatives via Vilsmeier-Haack reaction” (2007)
